Bioassay records: PubChem, several laboratories
NTR1 ag: agonists of human NTR1, primary screen, imaging, U2OS cells, beta-arrestin-GFP, high content | NTR1-U2OS beta-arrestin-GFP spot imaging, agonist mode | activation, % at 20 µM | 330,000 tested, 0.17% active | AID 493036, 2011;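 active = activation at or above 40% of the spot to cytoplasm intensity ratio, with at least 20 cells analyzed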;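 note: 0% = DMSO without peptide and 100% = 100 nM NTR1 peptide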
Target sequence (P30989 whole entry, looked up): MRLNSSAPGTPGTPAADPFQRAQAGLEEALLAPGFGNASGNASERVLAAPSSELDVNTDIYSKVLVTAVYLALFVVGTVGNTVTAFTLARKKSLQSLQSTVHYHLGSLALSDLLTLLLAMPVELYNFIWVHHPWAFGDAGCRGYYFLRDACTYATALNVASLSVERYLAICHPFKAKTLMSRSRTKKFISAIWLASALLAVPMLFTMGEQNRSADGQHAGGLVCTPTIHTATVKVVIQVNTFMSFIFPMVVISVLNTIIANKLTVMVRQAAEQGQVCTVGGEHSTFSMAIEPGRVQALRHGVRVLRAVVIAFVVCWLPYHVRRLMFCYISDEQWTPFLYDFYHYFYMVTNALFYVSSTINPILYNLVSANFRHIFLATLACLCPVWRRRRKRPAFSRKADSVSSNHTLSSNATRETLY
APJ ag: agonists of human apelin receptor APJ, primary screen, CHO-K1 cells, PathHunter beta-arrestin, luminescence. P35414. 0% DMSO wells, 100% apelin. activation, % at 20 µM. 330,000 tested, 0.11% active. AID 2520, 2010;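 active = activation more than six SD over the plate average, tested at 20 µM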;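 note: 0% = DMSO alone and 100% = apelin-13 at 10 nM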
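Assay system: engineered CHO-K1 APJ arrestin reporter cells; Amount: 1000 CHO-K1 reporter cells seeded per well; Dosing: one dose, 20 µM compound, 1% DMSO; Times: compound stimulation 90 min at 25 °C, detection 60 min; Measured by: luminescent beta-gal fragment complementation, chemiluminescent substrate; Read-out: APJ–arrestin association signal; Controls: DMSO vs Apelin-13 10 nM.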
HTR2A ag: mouse Htr2a agonists via beta-arrestin recruitment, primary screen, cell-based, luminescence; 360,000 tested, 0.66% active; activation, % at 7.6 µM; 5-hydroxytryptamine receptor 2A (Mus musculus), P35363; AID 624169, 2012; CHO-K1 mHTR2A beta-arrestin complementation; percent of 30 µM serotonin response;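 active = activation above a run cutoff, the mean activation of all tested compounds plus 3 SD, cut at about 14% in these data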;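 note: 0% = plate median of compound wells and 100% = 30 µM serotonin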
CXCR6 block: CXCR6 receptor inhibitors, primary screen, cell-based, beta-arrestin, luminescence, CHO-K1 PathHunter, 1536-well. 360,000 tested, 0.36% active. inhibition, % at 20 µM; in the data active = inhibition above about 34%, passing the limit was not always enough;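 note: antagonist mode with CXCL16 agonist at 10 nM final; 0% = 10 nM CXCL16 with DMSO and 100% = unstimulated wells without agonist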
APJ antagonist: antagonists of human apelin receptor APJ, primary screen, CHO-K1 cells, beta-arrestin complementation, luminescence. 330,000 tested, 0.32% active. inhibition, % at 20 µM. P35414. AID 2521, 2010;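 active = inhibition above about 40% at 20 µM, limit read from the data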;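 note: cells challenged with 10 nM apelin-13 agonist together with compound; plate controls were apelin-13 plus DMSO wells for no effect and DMSO wells lacking apelin-13 for full effect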
CCR6 antagonist: CCR6 receptor antagonists, primary screen, cell-based, CHO-K1, luminescence, beta-arrestin, uHTS; AID 493098, 2011; inhibition, % at 20 µM; 340,000 tested, 0.49% active; C-C chemokine receptor type 6 (Homo sapiens), P51684; CHO-K1 CCR6 PathHunter beta-arrestin, CCL20-stimulated;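 active = compounds whose inhibition of the agonist-driven luminescence signal at 20 µM reaches about 50%, limit read from the data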;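 note: cells stimulated with CCL20 at 14 nM final; plate controls were DMSO with CCL20 for no effect and DMSO without agonist for full effect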
* marks the source's active call; other numbers are inactive results; nt = no result given. Sampled rows, rich in hits. Any-hit rate of the full collection: about 1.5%.

SMILES | NTR1 ag | APJ ag | HTR2A ag | CXCR6 block | APJ antagonist | CCR6 antagonist
COc1cc(N=Nc2ccc3ccccc3c2)ccc1O | 3 | -6 | -8 | 33 | 22 | 51*
O=C(c1ccc2c(c1)OCCO2)C1CCN(C(=O)Nc2ccc(F)cc2)CC1 | -1 | 0 | 4 | 2 | -7 | 11
Nc1ccc(N(CCO)CCO)cc1 | 5 | 3 | 5 | -11 | -16 | -10
C=C(CN(C)C)C(=O)c1ccc(C)cc1C | nt | nt | -9 | 88* | nt | 108*
Cc1cccc(C2(c3cccc(C)c3)CC2C(=O)Nc2ccc([N+](=O)[O-])cc2O)c1 (centres undefined) | 20 | 0 | -5 | 14 | -24 | 58*
O=C1c2ccccc2-c2onc3ccc(Oc4ccccc4)c1c23 | -1 | 16 | 1 | 41* | -6 | 42
CC(C)[C@H](NC(=O)N1CCn2c1nc1ccccc12)C(=O)NCC1CCCO1 (some centres undefined) | 1 | 4 | 15* | 0 | -6 | 1
Cc1cc(C)c(S(=O)(=O)ON2C(=O)c3ccccc3C2=O)cc1C | 0 | -4 | 2 | 13 | 1 | 67*
Cc1c(C#N)c(O)n(C)c(=O)c1N=Nc1ccc(S(N)(=O)=O)cc1 | nt | nt | -1 | 25 | nt | 52*
Cc1cc(C)c(C)c(S(=O)(=O)ON2C(=O)c3ccccc3C2=O)c1C | 14 | -3 | 9 | 17 | 20 | 76*
O=C(N/N=C/c1cccc([N+](=O)[O-])c1O)c1cccs1 | 2 | -6 | -9 | 24 | 15 | 64*
COc1ccc(C(=O)Nc2cccc([N+](=O)[O-])c2)cc1Br | 13 | 7 | -2 | -7 | -12 | 1
O=C(Nc1nccs1)c1ccc(N2CCOCC2)c([N+](=O)[O-])c1 | -1 | -2 | 5 | 3 | 33 | 24
C=C(CN(C)C)C(=O)c1ccc2c(c1)OCO2 | nt | nt | -2 | 91* | nt | 109*
CCOC(=O)c1ccc(N2C(=O)C=CC2=O)cc1 | -1 | 0 | 2 | 101* | 14 | 113*
O=C(NCCS(=O)(=O)N1CCN(c2ccccc2)CC1)c1cccs1 | 0 | -4 | -5 | -2 | 4 | 6
O=C(Nc1ccc(S(=O)(=O)Nc2nccs2)cc1)c1ccccc1OC(F)F | -2 | -2 | 9 | 6 | 16 | 13
O=[N+]([O-])c1ccc(N/N=C/c2ccc[nH]2)cc1 | nt | nt | 7 | 10 | nt | 55*
N#CC(C#N)=C1C=CC=CN1/C(=C\c1ccco1)C(=O)c1ccc(Cl)cc1 | nt | nt | -2 | 103* | nt | 117*
COc1ccccc1NC(=O)CSc1nnc(Cc2cccs2)n1C | -1 | -1 | 6 | 0 | 8 | 7
N=c1c2c(-c3ccccc3)c(-c3ccccc3)n(Cc3ccco3)c2ncn1Cc1ccco1 | 42* | -3 | -8 | 13 | 24 | 32
COc1ccc2cc(Br)ccc2c1CC(=O)NCCCN1CCOCC1 | -1 | -5 | -6 | 8 | 2 | -15
O=C(CSc1nc2ncc(Br)cc2[nH]1)c1ccc([N+](=O)[O-])cc1 | 3 | 3 | 0 | 3 | 0 | 27
O=C(CN(C(=O)c1csnn1)c1ccccc1Cl)NC1CCCC1 | 0 | 2 | 6 | -5 | 18 | 11
O=[N+]([O-])c1ccc(S(=O)Cc2ccccc2)c([N+](=O)[O-])c1 (centres undefined) | nt | nt | -8 | 92* | nt | 102*
SMILES | NTR1 ag | APJ ag | HTR2A ag | CXCR6 block | APJ antagonist | CCR6 antagonist
COc1ccc(COn2nnc3ccc(S(=O)(=O)N4CCOCC4)cc32)cc1F | 0 | -1 | -2 | -1 | 22 | 20
Cc1nn(CCC(=O)NNC(=S)Nc2ccc(F)cc2)c(C)c1[N+](=O)[O-] | -2 | -5 | 2 | 16 | 30 | -24
CC(=O)Nc1sc(N/N=C\c2ccccc2F)nc1-c1cccs1 | -1 | 0 | 2 | 11 | 5 | 50*
Cc1cc(C)c2c(=O)n(CC(=O)NCCCN3CCN(c4ccccc4F)CC3)sc2n1 | 1 | 4 | nt | nt | -12 | 100*
Cc1ccc(S(=O)(=O)N2C(=O)CCC2C(=O)O/N=C(\N)c2ccccc2)cc1 (centres undefined) | 2 | 12 | -4 | -3 | -37 | -6
CCOc1ccc(N2CC(C(=O)Nc3cccnc3)CC2=O)cc1 (centres undefined) | -2 | -2 | 7 | 4 | 11 | 4
CC(=O)Nc1ccc(S(=O)(=O)NCCC(=O)OCC(=O)c2cccc(Br)c2)cc1 | 1 | -12 | -3 | 11 | 26 | 18
COCCCNC(=O)Cn1ncc2c(=O)oc3ccccc3c21 | 0 | -2 | 1 | 4 | 1 | 6
O=C1N=c2ccccc2=C1c1sc(NS(=O)(=O)Cc2ccccc2)nc1O | -2 | -6 | 1 | 10 | 13 | 76*
Cc1c(C(=O)CN2CCN(c3ccccc3)CC2)c2ccccc2n1C | 1 | -3 | 2 | 4 | 1 | 9
OC[C@@H]1CN(Cc2ccc(Cl)cc2)C[C@H](n2cnc3c(N4CCN(c5ccccc5)CC4)ncnc32)O1 | nt | nt | -5 | 6 | nt | nt
Cn1c(=O)cc(OCCCC(=O)Nc2cccc(Cl)c2)c2ccccc21 | nt | nt | -2 | 2 | nt | nt
O=C1c2ccccc2C(=O)N1OS(=O)(=O)c1ccc(F)cc1 | nt | nt | -5 | 58* | nt | 70*
COc1ccc(-n2c(=S)[nH]c3cc(C(=O)NCCCN4CCOCC4)ccc3c2=O)cc1OC | -1 | -2 | -3 | -1 | 0 | 6
C/C(=C1/C(=O)N(c2ccc([N+](=O)[O-])cc2)N=C1c1ccccc1)N(C)C | 0 | -7 | nt | nt | 49* | nt
CC(=O)N(C1=C(Cl)C(=O)c2ccccc2C1=O)C1CCCCC1 | 13 | 8 | 0 | 40* | -10 | 115*
CCN(CC)c1ccc(/C=C2/C(=O)c3ccc(C(=O)O)cc3C2=O)cc1 | nt | nt | -1 | 56* | nt | 77*
Nc1ccc2c(c1)C1(CCC2)NC(=O)NC1=O (centres undefined) | nt | nt | 1 | -5 | nt | nt
O=Cc1ccc(O)c2ncccc12 | 11 | 0 | -25 | 47* | -3 | 45
O=C1C2C3C=CC(CO)(O3)C2C(=O)N1c1ccccc1-c1ccccc1 (centres undefined) | 11 | -4 | -2 | 57* | 17 | 102*
O=c1ccc(N=Nc2ccccc2)ccc1O | nt | nt | 10 | 29 | nt | 66*
Nc1nc(CN2CCN(Cc3ccccc3)CC2)nc(Nc2ccccc2)n1 | -2 | -3 | -6 | -2 | 14 | -3
